Data set [1] is described as follows: physchem. Particulars: buffer, pH 7.3.
Data set [2] concerns the target Human immunodeficiency virus type 1 integrase (Human immunodeficiency virus 1, UniProt Q7ZJM1). The data set can be described thus: Inhibition of HIV1 integrase strand transfer activity.
The next data set has as its system MT4. The experiment in a line: Cytotoxicity against human MT4 cells. Format: functional.
Data set [3] in a line: physchem. To be noted: buffer, pH 2.2.
Data set [4] relates to Human immunodeficiency virus 1. The experiment in a line: Antiviral activity against HIV1 3B in MT4 cell line. Format: functional, organism-based. Particulars: Human immunodeficiency virus 1, 3B. Summed up: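 MT-4 cells infected with HIV-1 IIIB at moi 0.01 for 3 h, then ~1.5 × 10⁴ cells/well added to 5-fold serial drug dilutions (9 concentrations, triplicate) in culture medium; 37 °C for 5 days. Viability read by CellTiter-Glo chemiluminescence after 10 min lysis at room temperature; EC50 derived.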

≈ marks a conversion by molar mass, not a printed value. Some results are limits rather than exact numbers.

Sequence of Human immunodeficiency virus type 1 integrase (Q7ZJM1 whole entry): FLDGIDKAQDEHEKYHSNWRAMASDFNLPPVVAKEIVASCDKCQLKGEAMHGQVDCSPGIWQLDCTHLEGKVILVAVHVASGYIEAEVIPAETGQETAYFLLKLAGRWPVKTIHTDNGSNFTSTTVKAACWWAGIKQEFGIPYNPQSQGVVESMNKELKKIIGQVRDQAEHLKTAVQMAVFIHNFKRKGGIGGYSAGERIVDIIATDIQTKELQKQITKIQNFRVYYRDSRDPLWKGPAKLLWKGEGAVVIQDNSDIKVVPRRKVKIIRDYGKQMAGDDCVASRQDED

Regarding `COc1c2c(c(O)c3ncccc13)C(=O)N(Cc1ccc(F)cc1)C21CC1`, the solubility (in general, the concentration that dissolves in the medium under given conditions) was 26 µM (≈ 9.47 µg/mL) in the data set “physchem [1]” and 49 µM (≈ 17.9 µg/mL) in “physchem [3]”. In addition, the half-inhibitory concentration (IC50) – broadly, the concentration at which inhibition is half-maximal – in data set [2] worked out at 7 nM. In the data set with MT4, the CC50 (commonly the concentration at which the toxic effect on the cells reaches its halfway point) was 3300 nM. In addition, the EC50 (commonly the concentration at which the effect is half-maximal) in data set [4] came to 124 nM.
`C=C1c2c(c(O)c3ncccc3c2OC)C(=O)N1Cc1ccc(F)cc1` gave an IC50 in data set [2] of 150 nM. The CC50 in the data set on MT4 was 6100 nM. Besides, the EC50 in data set [4] worked out at 375 nM.
The corresponding values for `COc1c2c(c(O)c3ncccc13)C(=O)N(Cc1ccc(F)cc1)C2SCCC(=O)N1CCNCC1` (configuration not stated) are 59 nM, 5250 nM and 685 nM.
In data set [2], `COc1c2c(c(O)c3ncccc13)C(=O)N(Cc1ccc(F)cc1)C2O` (configuration not stated) displayed a 50% inhibitory concentration (IC50) of 36 nM. Also, the 50% cytotoxic concentration (CC50) in the data set on MT4 worked out at 9740 nM. Besides, the 50% effective concentration (EC50) in data set [4] is 256 nM.
As to `CC1c2c(c(O)c3ncccc3c2OS(=O)(=O)N(C)C)C(=O)N1Cc1ccc(F)cc1` (configuration not stated), the solubility in “physchem [1]” came to 2 µM (≈ 0.891 µg/mL); in “physchem [3]” it was 11 µM (≈ 4.9 µg/mL). Also, in data set [2], the concentration for half-maximal inhibition (IC50) was 815 nM. The CC50 in the data set with MT4 was 755 nM. Moreover, the EC50 in data set [4] was 8 nM.
Turning to `COC(=O)CCSC1c2c(c(O)c3ncccc3c2OC)C(=O)N1Cc1ccc(F)cc1` (configuration not stated), it took 310 nM to reach half-maximal inhibition in data set [2] (IC50). In the data set with MT4, this molecule registered a CC50 of 2800 nM. The molecule also returned a concentration giving a half-maximal response (EC50) in data set [4] of 430 nM.
`CN(C)S(=O)(=O)Oc1c2c(c(O)c3ncccc13)C(=O)N(Cc1ccc(F)cc1)C21CC1`: the solubility is 2.1 µM (≈ 0.961 µg/mL) in “physchem [1]” and 11 µM (≈ 5.03 µg/mL) in the data set “physchem [3]”. Moreover, in data set [2], 357 nM corresponded to half-maximal inhibition (IC50). This molecule displayed a half-maximal cytotoxic concentration (CC50) in the data set with MT4 of 14200 nM. For the same molecule, the EC50 in data set [4] is 443 nM.
For the molecule `C=C1c2c(c(O)c3ncccc3c2OS(=O)(=O)N(C)C)C(=O)N1Cc1ccc(F)cc1`, the solubility in “physchem [1]” and in “physchem [3]” was < 1 µM throughout. Moreover, the midpoint of inhibition in data set [2], the IC50, lay at 420 nM. The molecule also displayed a 50% cytotoxic concentration (CC50) in the data set with MT4 of 1650 nM. This molecule yielded a concentration for a half-maximal effect (EC50) in data set [4] of 52 nM.
For the molecule `COc1c2c(c(O)c3ncccc13)C(=O)N(Cc1ccc(F)cc1)C2SCCC(=O)O` (configuration not stated), in data set [2], the IC50 is 295 nM. The same molecule gave a CC50 with MT4 of 24000 nM. In data set [4], this molecule yielded an EC50 of 3400 nM.
The matching figures for `COc1c2c(c(O)c3ncccc13)C(=O)N(Cc1ccc(F)cc1)C2OC` (configuration not stated): 64 nM, 11400 nM and 415 nM.
As for `O=C1c2c(c(O)c3ncccc3c2O)C(=O)N1Cc1ccc(F)cc1`, the solubility in “physchem [1]” and in “physchem [3]” was < 1.4 µM in each case. Besides, the concentration for half-maximal inhibition (IC50) in data set [2] was found to be 80 nM. Moreover, half-maximal cytotoxicity in the data set on MT4 (CC50) was put at 19000 nM. The molecule also displayed an EC50 in data set [4] of 7500 nM.
`CN(C)S(=O)(=O)Oc1c2c(c(O)c3ncccc13)C(=O)N(Cc1ccc(F)cc1)C2`: the results for the solubility in the data set “physchem [1]” and in “physchem [3]” were < 2.3 µM and 7 µM (≈ 3.02 µg/mL), respectively. The 50% inhibitory concentration (IC50) in data set [2] was 255 nM. Moreover, in the data set with MT4, it took 1400 nM to reach half-maximal cytotoxicity (CC50).
The molecule `COc1c2c(c(O)c3ncccc13)C(=O)N(Cc1ccc(F)cc1)C2(C)C` came in with an IC50 in data set [2] of 210 nM. This molecule showed a 50% cytotoxic concentration (CC50) in the data set on MT4 of 427 nM. In data set [4], this molecule showed an EC50 of 1110 nM.
In data set [2], `COc1c2c(c(O)c3ncccc13)C(=O)N(Cc1ccc(F)cc1)C2` displayed a concentration for half-maximal inhibition (IC50) of 60 nM. The molecule further gave a CC50 with MT4 of 5100 nM.
`COc1c2c(c(O)c3ncccc13)C(=O)N(Cc1ccc(F)cc1)C2C` (configuration not stated): the solubility stood at 3 µM (≈ 1.06 µg/mL) in “physchem [1]” and 193 µM (≈ 68 µg/mL) in “physchem [3]”. The molecule also came in with an IC50 in data set [2] of 88 nM. In addition, the CC50 in the data set on MT4 came to 1600 nM. In addition, a half-maximal effect in data set [4] (EC50) was put at 77 nM.

These data come from ChEMBL document CHEMBL1146004, “Effect of substitution on novel tricyclic HIV-1 integrase inhibitors” (Bioorg Med Chem Lett, 2006).
